UHRF1 binding: UHRF1 methylated DNA binding inhibitors, primary screen, counter-screen for MBD2 inhibitor project, biochemical, TR-FRET, human UHRF1, single concentration; UHRF1 binding to methylated oligo; inhibition, % at 4.4 µM; 0.75% of 370,000 active; AID 687016, 2013; in the data active = inhibition above about 21%;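 note: UHRF1 SRA domain binding a hemimethylated CpG hairpin DNA probe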
TDP2 absorb: human TDP2 enzyme inhibitors, primary screen, biochemical, epi absorbance, recombinant enzyme; Tyrosyl-DNA phosphodiesterase 2 (Homo sapiens), O95551; T5PNP hydrolysis, p-nitrophenol absorbance 415 nm; inhibition, % at 12.8 µM; 0.34% of 370,000 active; AID 720702, 2013;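 active = inhibition above the mean of all tested compounds plus 3 SD, set per campaign, cut at about 25% in these data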
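Assay system: Recombinant human TDP2 | Quantity: 120 nM TDP2 per well | Incubation: 2 h at 37 °C | Signal: Epi absorbance | Evaluation: Percent inhibition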
MBD2 inh: inhibitors of MBD2 binding to methylated DNA, primary screen, biochemical, TR-FRET, DNA-binding domain, human. 0.31% of 370,000 active. Methyl-CpG-binding domain protein 2 (Homo sapiens), Q9UBB5. AID 686964, 2013. inhibition, % at 4.4 µM. MBD2 binding to methylated oligonucleotide; in the data active = inhibition above about 13%
LEDGF integ inh: blockers of LEDGF/p75-dependent integrase strand transfer – biochemical, TR-FRET, high throughput, primary screen | inhibition, % at 3.7 µM | AID 743269, 2014 | 0.64% of 370,000 active | HIV-1 integrase (with human LEDGF/p75) | TR-FRET IN-LEDGF/p75 DNA integration, Eu/Cy5;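 active = inhibition above the screen-wide mean plus 3 SD, cut at about 13% in these data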;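 note: signal is the Cy5 over europium emission ratio at 671 and 618 nm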
SIAE inh: human SIAE inhibitors, primary screen, biochemical, fluorescence polarization, FP-Rh probe, 1536-well HTS | Sialate O-acetylesterase (Homo sapiens), Q9HAT2 | SIAE FP-Rh probe binding | inhibition, % at 9.66 µM | 0.69% of 370,000 active | AID 1053197, 2014;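 active = inhibition above a cutoff: mean of compounds within the control limits plus 3 SD of those, cut at about 17% in these data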
Target sequence (Q9HAT2 whole entry, looked up): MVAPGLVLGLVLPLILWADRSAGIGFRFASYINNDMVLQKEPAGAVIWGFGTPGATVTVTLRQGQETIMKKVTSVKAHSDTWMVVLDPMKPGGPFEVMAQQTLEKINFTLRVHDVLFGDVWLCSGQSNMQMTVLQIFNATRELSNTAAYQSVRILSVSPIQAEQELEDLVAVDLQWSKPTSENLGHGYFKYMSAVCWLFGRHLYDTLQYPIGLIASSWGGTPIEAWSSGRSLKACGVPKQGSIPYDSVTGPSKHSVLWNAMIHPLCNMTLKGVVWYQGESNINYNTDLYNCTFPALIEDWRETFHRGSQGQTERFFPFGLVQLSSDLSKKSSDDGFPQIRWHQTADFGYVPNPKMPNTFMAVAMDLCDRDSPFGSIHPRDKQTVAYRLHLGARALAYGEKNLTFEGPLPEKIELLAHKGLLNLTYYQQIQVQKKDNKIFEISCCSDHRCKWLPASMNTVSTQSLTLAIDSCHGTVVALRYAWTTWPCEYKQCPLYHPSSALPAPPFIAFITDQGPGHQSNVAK
PRMT1 inh: PRMT1 methyltransferase inhibitors, primary screen, biochemical, fluorescence polarization; AID 652257, 2013; 1.3% of 370,000 active; Protein arginine N-methyltransferase 1 (Homo sapiens), Q99873; inhibition, % at 2.79 µM; recombinant PRMT1, activity-based probe fluorescence polarization;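 active = inhibition above about 21% made by adding two undisclosed values, limit read from the data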
PRMT1 confirm: PRMT1 methyltransferase inhibitors, confirmation, biochemical, fluorescence polarization, triplicate; shares compounds with PRMT1 inh; recombinant His-PRMT1, activity-based probe fluorescence polarization; inhibition, % at 2.79 µM; 42% of 3,300 active; AID 687036, 2013;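 active = mean inhibition across replicates above the hit cutoff derived for the earlier primary screen, cut at about 22% in these data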
Hits are given with their value; - = inactive; . = not tested or not shown. Rows were chosen to be rich in hits. Some 3.3% of all compounds tested hit in one or more screens of this group.

SMILES	UHRF1 binding	TDP2 absorb	MBD2 inh	LEDGF integ inh	SIAE inh	PRMT1 inh	PRMT1 confirm
COc1ccc(NC(=O)c2cccc(-c3ccc(O)cc3)c2)cn1	-	-	-	-	-	41	-
Cc1ccc(-c2[nH]c(-c3ccc(C(=O)O)cc3)nc2-c2ccccc2)cc1	-	-	-	-	-	-	.
Cc1ccc(S(=O)(=O)N2CCCC2CNC(=O)C(=O)Nc2ccccc2)cc1 (stereo not given)	-	-	-	-	-	-	.
Cc1cccc(N2CCc3c2nc2ccc(Br)cc2c3N)c1	-	-	-	-	-	-	.
COc1ccc(NC(=S)NNS(=O)(=O)c2ccc3ccccc3c2)c(OC)c1	-	-	-	-	-	27	-
Cc1ccc(Cn2cc(COC(=O)NCC(C)C)nn2)cc1	-	-	-	-	-	-	.
O=C(CSc1nnc(CNC(=O)c2cccc(C(F)(F)F)c2)o1)NCC1CCCO1 (stereo not given)	-	-	-	-	-	-	.
COC(=O)C1CN(Cc2cn(CCC3OCCO3)nn2)CCS(=O)(=O)N1Cc1ccc(C)cc1 (stereo not given)	-	-	-	-	-	-	.
S=c1[nH]nc(-c2cc(-c3ccsc3)n[nH]2)n1-c1cccc2ccccc12	-	-	-	-	-	28	-
Cc1cccc(NC(c2ccc(C)s2)c2ccc3ccc(C)nc3c2O)n1 (stereo not given)	-	-	-	-	-	26	28
COc1ccc2c(c1)CN1C(=O)N(Cc3ccccc3)S(=O)(=O)CC21 (stereo not given)	-	-	-	-	-	-	.
O=C1/C(=C\c2cccnc2)Sc2ccccc21	-	-	-	-	-	31	-
Cc1ccc(N2C(=O)CS(=O)C(c3ccccc3)C2=O)cc1C (stereo not given)	-	-	-	-	-	90.4	89.9
CCc1cc(C(=O)NCC(c2ccc(OC)cc2)N2CCOCC2)sc1C (stereo not given)	-	-	-	-	-	-	.
CCOC(=O)[C@]12CCCC=C1N(CCCOC)C(=O)[C@@H]2CC(=O)NCc1ccc(C)o1	-	-	-	-	-	-	.
O=C(c1ccco1)N1CCN(C(=O)c2ccc(-c3ccc([N+](=O)[O-])cc3)o2)CC1	-	-	-	-	-	30.2	27.1
O=C(c1cccc(F)c1F)N(Cc1ccccn1)CC1CCCO1 (stereo not given)	-	-	-	-	-	-	.
O=C(/C=C/c1ccc(Cl)cc1Cl)c1ccc[nH]1	-	-	-	-	-	-	.
CCn1c(C)cc(/C=C2\NC(=O)N(CC(=O)Nc3ccc(F)cc3)C2=O)c1C	-	-	-	-	-	-	.
COc1ccccc1CCC[C@H](CCS(=O)(=O)C(C)C)CC1CCCCC1	-	-	-	-	-	-	.
O=C(O)c1ccc(CN2C(=O)CSC2=S)cc1	-	-	-	-	-	29	-
C[n+]1cccc(/C=N/Nc2nc(Cl)c(C#N)c(Cl)c2Cl)c1	-	-	-	-	-	48.7	-
Cc1ccc(S(=O)(=O)NNc2nc3ccccc3nc2C(F)(F)F)cc1	-	-	-	-	-	81.2	-
